Test results published in ChEMBL document CHEMBL3045615, “Synthesis and herbicidal evaluation of novel 3-[(alpha-hydroxy-substituted)benzylidene]pyrrolidine-2,4-diones” (J Agric Food Chem, 2005).

Tests used:
Assay type in all cases: functional
[1] = test system: Brassica rapa subsp. oleifera; test: Herbicidal activity against Brassica rapa subsp. oleifera assessed as inhibition in green house at 1500 g/ha pre-emergence treatment measured after 15 days; details: 360 h
Summary of the method: (§1)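 Greenhouse pot test. Two replicates per treatment. Control was the same amount of water, N,N-dimethylformamide and Tween 20. Fresh weights were taken 15 days after treatment, and percentage inhibition was calculated relative to controls.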

Echinochloa crus-galli [2] = test: Herbicidal activity against Echinochloa crus-galli (barnyard grass) assessed as inhibition of seedling growth at 100 ug/ml at 28 +/- 1 degC measured after 65 hr by cup test
Echinochloa crus-galli [3] = test: Herbicidal activity against Echinochloa crus-galli (barnyard grass) assessed as inhibition of seedling growth at 10 ug/ml at 28 +/- 1 degC measured after 65 hr by cup test
[4] = test system: Brassica rapa subsp. oleifera; test: Herbicidal activity against Brassica rapa subsp. oleifera assessed as inhibition of root growth at 100 ug/ml at 28 +/- 1 degC measured after 65 hr by root test
Summary of the method: (§2)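 Rape seeds were presoaked 4 h in distilled water. About 15 seeds were placed per 6-cm Petri plate on filter paper pre-wetted with 2 mL inhibitor solution. Plates germinated in the dark for 65 h at 28 ± 1 °C. Root length of 10 roots per plate was measured and averaged. Result expressed as percentage inhibition.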

[5] = test system: Brassica rapa subsp. oleifera; test: Herbicidal activity against Brassica rapa subsp. oleifera assessed as inhibition of root growth at 10 ug/ml at 28 +/- 1 degC measured after 65 hr by root test; summary of the method: as §2
Digitaria sanguinalis [6] = test: Herbicidal activity against Digitaria sanguinalis (hairy crabgrass) assessed as inhibition in green house at 375 g/ha pre-emergence treatment measured after 15 days; details: 360 h; summary of the method: as §1
Digitaria sanguinalis [7] = test: Herbicidal activity against Digitaria sanguinalis (hairy crabgrass) assessed as inhibition in green house at 750 g/ha pre-emergence treatment measured after 15 days; details: 360 h; summary of the method: as §1
Echinochloa crus-galli [8] = test: Herbicidal activity against Echinochloa crus-galli (barnyard grass) assessed as inhibition in green house at 375 g/ha pre-emergence treatment measured after 15 days; details: 360 h; summary of the method: as §1
Echinochloa crus-galli [9] = test: Herbicidal activity against Echinochloa crus-galli (barnyard grass) assessed as inhibition in green house at 750 g/ha pre-emergence treatment measured after 15 days; details: 360 h; summary of the method: as §1
Echinochloa crus-galli [10] = test: Herbicidal activity against Echinochloa crus-galli (barnyard grass) assessed as inhibition in green house at 1500 g/ha post-emergence treatment measured after 15 days; details: 360 h; summary of the method: as §1
Echinochloa crus-galli [11] = test: Herbicidal activity against Echinochloa crus-galli (barnyard grass) assessed as inhibition in green house at 1500 g/ha pre-emergence treatment measured after 15 days; details: 360 h; summary of the method: as §1
Amaranthus retroflexus [12] = test: Herbicidal activity against Amaranthus retroflexus assessed as inhibition in green house at 1500 g/ha pre-emergence treatment measured after 15 days; details: 360 h; summary of the method: as §1
Amaranthus retroflexus [13] = test: Herbicidal activity against Amaranthus retroflexus assessed as inhibition in green house at 1500 g/ha post-emergence treatment measured after 15 days; details: 360 h; summary of the method: as §1
[14] = test system: Brassica rapa subsp. oleifera; test: Herbicidal activity against Brassica rapa subsp. oleifera assessed as inhibition in green house at 1500 g/ha post-emergence treatment measured after 15 days; details: 360 h; summary of the method: as §1
Digitaria sanguinalis [15] = test: Herbicidal activity against Digitaria sanguinalis (hairy crabgrass) assessed as inhibition in green house at 1500 g/ha post-emergence treatment measured after 15 days; details: 360 h; summary of the method: as §1
Digitaria sanguinalis [16] = test: Herbicidal activity against Digitaria sanguinalis (hairy crabgrass) assessed as inhibition in green house at 1500 g/ha pre-emergence treatment measured after 15 days; details: 360 h; summary of the method: as §1

| Compound | inhibition at 1500 g/ha [1] [%] | inhibition at 100 µg/mL (Echinochloa crus-galli [2]) [%] | inhibition at 10 µg/mL (Echinochloa crus-galli [3]) [%] | inhibition at 100 µg/mL [4] [%] | inhibition at 10 µg/mL [5] [%] | inhibition at 375 g/ha (Digitaria sanguinalis [6]) [%] | inhibition at 750 g/ha (Digitaria sanguinalis [7]) [%] | inhibition at 375 g/ha (Echinochloa crus-galli [8]) [%] | inhibition at 750 g/ha (Echinochloa crus-galli [9]) [%] | inhibition at 1500 g/ha (Echinochloa crus-galli [10]) [%] | inhibition at 1500 g/ha (Echinochloa crus-galli [11]) [%] | inhibition at 1500 g/ha (Amaranthus retroflexus [12]) [%] | inhibition at 1500 g/ha (Amaranthus retroflexus [13]) [%] | inhibition at 1500 g/ha [14] [%] | inhibition at 1500 g/ha (Digitaria sanguinalis [15]) [%] | inhibition at 1500 g/ha (Digitaria sanguinalis [16]) [%] |
| --- | --- | --- | --- | --- | --- | --- | --- | --- | --- | --- | --- | --- | --- | --- | --- | --- |
| COc1ccc(/C(O)=C2\C(=O)CN(C(C)C)C2=O)cc1 | 0 | 80 | 80 | 71 | 12 | 38 | 54 | 20 | 92 | 75 | 98 | 11 | 0 | 6 |  |  |
| Cc1ccccc1/C(O)=C1\C(=O)CN(C(C)C)C1=O | 0 | 77 | 77 | 62 | 15 | 30 | 66 | 43 | 68 | 76 | 84 | 50 | 0 | 44 |  |  |
| Cc1ccc(/C(O)=C2\C(=O)CN(C(C)C)C2=O)cc1 | 24 | 78 | 77 | 86 | 8 |  | 0 |  | 22 | 67 | 77 | 11 | 0 | 20 |  |  |
| COc1ccc(/C(O)=C2\C(=O)CN(C(C)(C)C)C2=O)cc1 | 21 | 80 | 79 | 78 | 5 | 8 | 58 | 0 | 73 | 66 | 93 | 23 | 0 | 0 |  |  |
| Cc1ccc(/C(O)=C2\C(=O)CN(C(C)(C)C)C2=O)cc1 |  | 48 | 36 | 88 | 14 |  |  |  |  |  |  |  |  |  |  |  |
| COc1ccccc1/C(O)=C1\C(=O)CN(C(C)C)C1=O | 0 | 78 | 77 | 59 | 3 |  |  |  |  | 87 | 93 | 16 | 0 | 21 |  |  |
| Cc1ccc(/C(O)=C2\C(=O)CN(C(C)C)C2=O)c(C)c1 | 20 | 76 | 74 | 54 | 10 |  |  |  |  | 66 | 71 | 13 | 0 | 16 |  |  |
| CC(C)N1CC(=O)/C(=C(/O)c2ccc(C(C)(C)C)cc2)C1=O |  | 44 | 28 | 85 | 0 |  |  |  |  |  |  |  |  |  |  |  |
| CCCCCc1ccc(/C(O)=C2\C(=O)CN(C(C)C)C2=O)cc1 |  | 12 | 5.7 | 29 | 14 |  |  |  |  |  |  |  |  |  |  |  |
| CCCc1ccc(/C(O)=C2\C(=O)CN(C(C)C)C2=O)cc1 |  | 57 | 27 | 86 | 60 |  |  |  |  |  |  |  |  |  |  |  |
| CC(C)(C)c1ccc(/C(O)=C2\C(=O)CN(C(C)(C)C)C2=O)cc1 |  | 18 | 4 | 79 | 64 |  |  |  |  |  |  |  |  |  |  |  |
| CC(C)c1ccc(/C(O)=C2\C(=O)CN(C(C)(C)C)C2=O)cc1 |  | 18 | 10 | 83 | 75 |  |  |  |  |  |  |  |  |  |  |  |
| CCCCCc1ccc(/C(O)=C2\C(=O)CN(C3CC3)C2=O)cc1 |  | 23 | 5 | 57 | 0 |  |  |  |  |  |  |  |  |  |  |  |
| O=C1CN(C2CC2)C(=O)/C1=C(\O)c1cccc(Oc2ccccc2)c1 | 0 | 66 | 58 | 80 | 28 |  |  |  |  | 15 | 0 | 0 | 9 | 3 | 10 | 0 |
| COc1ccc(/C(O)=C2\C(=O)CN(C3CC3)C2=O)c(OC)c1 |  | 79 | 78 | 77 | 16 |  |  |  |  |  |  |  |  |  |  |  |
| Cc1cc(C)cc(/C(O)=C2\C(=O)CN(C(C)C)C2=O)c1 |  | 42 | 22 | 81 | 3 |  |  |  |  |  |  |  |  |  |  |  |

| Compound | inhibition at 1500 g/ha [1] [%] | inhibition at 100 µg/mL (Echinochloa crus-galli [2]) [%] | inhibition at 10 µg/mL (Echinochloa crus-galli [3]) [%] | inhibition at 100 µg/mL [4] [%] | inhibition at 10 µg/mL [5] [%] | inhibition at 375 g/ha (Digitaria sanguinalis [6]) [%] | inhibition at 750 g/ha (Digitaria sanguinalis [7]) [%] | inhibition at 375 g/ha (Echinochloa crus-galli [8]) [%] | inhibition at 750 g/ha (Echinochloa crus-galli [9]) [%] | inhibition at 1500 g/ha (Echinochloa crus-galli [10]) [%] | inhibition at 1500 g/ha (Echinochloa crus-galli [11]) [%] | inhibition at 1500 g/ha (Amaranthus retroflexus [12]) [%] | inhibition at 1500 g/ha (Amaranthus retroflexus [13]) [%] | inhibition at 1500 g/ha [14] [%] | inhibition at 1500 g/ha (Digitaria sanguinalis [15]) [%] | inhibition at 1500 g/ha (Digitaria sanguinalis [16]) [%] |
| --- | --- | --- | --- | --- | --- | --- | --- | --- | --- | --- | --- | --- | --- | --- | --- | --- |
| Cc1cc(C)cc(/C(O)=C2\C(=O)CN(C(C)(C)C)C2=O)c1 |  | 40 | 1 | 82 | 41 |  |  |  |  |  |  |  |  |  |  |  |
| COc1ccc(/C(O)=C2\C(=O)CN(C(C)(C)C)C2=O)cc1OC |  | 59 | 0 | 70 | 58 |  |  |  |  |  |  |  |  |  |  |  |
| COc1ccc(/C(O)=C2\C(=O)CN(C3CC3)C2=O)cc1OC | 0 | 65 | 0 | 72 | 69 |  |  |  |  | 3 | 0 | 0 | 0 | 0 | 0 | 11 |
| Cc1cc(C)cc(/C(O)=C2\C(=O)CN(C3CC3)C2=O)c1 |  | 29 | 0 | 86 | 70 |  |  |  |  |  |  |  |  |  |  |  |
| COc1cc(/C(O)=C2\C(=O)CN(C3CC3)C2=O)cc(OC)c1OC |  | 26 | 4 | 60 | 45 |  |  |  |  |  |  |  |  |  |  |  |
| CCCc1ccc(/C(O)=C2\C(=O)CN(C3CC3)C2=O)cc1 |  | 41 | 8 | 75 | 0 |  |  |  |  |  |  |  |  |  |  |  |
| COCCOCOc1cccc(/C(O)=C2\C(=O)CN(C3CC3)C2=O)c1 |  | 33 | 4 | 35 | 0 |  |  |  |  |  |  |  |  |  |  |  |
| COCCOCOc1ccc(/C(O)=C2\C(=O)CN(C3CC3)C2=O)cc1 |  | 12 | 0 | 51 | 19 |  |  |  |  |  |  |  |  |  |  |  |
| COc1ccc(/C(O)=C2\C(=O)CN(C(C)C)C2=O)cc1OC |  | 76 | 68 | 34 | 24 |  |  |  |  |  |  |  |  |  |  |  |
| CC(C)c1ccc(/C(O)=C2\C(=O)CN(C(C)C)C2=O)cc1 |  | 39 | 0 | 74 | 0 |  |  |  |  |  |  |  |  |  |  |  |
| COc1cc(/C(O)=C2\C(=O)CN(C(C)C)C2=O)cc(OC)c1OC |  | 0 | 0 | 69 | 61 |  |  |  |  |  |  |  |  |  |  |  |
| COc1cc(OC)c(/C(O)=C2\C(=O)CN(C(C)C)C2=O)cc1OC |  | 64 | 0 | 62 | 60 |  |  |  |  |  |  |  |  |  |  |  |
| COCCOCOc1ccccc1/C(O)=C1\C(=O)CN(C(C)C)C1=O |  | 52 | 17 | 28 | 7 |  |  |  |  |  |  |  |  |  |  |  |
| COCCOCOc1cccc(/C(O)=C2\C(=O)CN(C(C)C)C2=O)c1 |  | 74 | 8 | 10 | 0 |  |  |  |  |  |  |  |  |  |  |  |
| COCCOCOc1ccc(/C(O)=C2\C(=O)CN(C(C)C)C2=O)cc1 |  | 21 | 0 | 51 | 19 |  |  |  |  |  |  |  |  |  |  |  |
